One may read the IC50 as the concentration that inhibits the measured activity by half. Higher therefore signals a need for much substance.

Structures are written as SMILES.

The text below walks through data of ChEMBL document CHEMBL1153346, “Structure-activity study of pentamidine analogues as antiprotozoal agents” (J Med Chem, 2009).

One data set relates to L6. Briefly: Cytotoxicity against rat L6 cells after 70 hrs by alamar blue assay. The note with it: L6, 70 h. In kind it is cell-based. The essentials:
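L6 rat myoblasts, 4000 per well, in RPMI 1640 with 2 mM L-glutamine, HEPES, NaHCO₃ and 10% FBS. Exposed to serial dilutions (DMSO ≤1%) for 70 h at 37 °C in humidified 5% CO₂. Resazurin then added for 2-3 h; fluorescence read at ex 536/em 588 nm. IC50 from sigmoidal curves; two independent runs in duplicate.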
(Alamar Blue is a resazurin reagent that responds to reducing activity.)

Data set [1] deals with Trypanosoma brucei rhodesiense. Briefly: Antiprotozoal activity against Trypanosoma brucei rhodesiense STIB900 trypomastigotes after 70 hrs by alamar blue assay. In kind it is functional, organism-based. In short, it runs like this:
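Bloodstream forms, 2000 per well, in MEM with Earle's salts plus 0.2 mM 2-mercaptoethanol, 1 mM pyruvate, 0.5 mM hypoxanthine and 15% heat-inactivated horse serum. Exposed to serial dilutions (DMSO ≤1%) for 70 h at 37 °C in 5% CO₂. Resazurin then added for a further 2-6 h. IC50 from sigmoidal curves; two independent runs in duplicate.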

The nature of data set [2]: Selectivity index, ratio of IC50 for rat L6 cells to IC50 for Trypanosoma brucei rhodesiense STIB900 trypomastigotes. In kind it is toxicity, cell-based. The note with it: read-out: Ratio IC50. The essentials:
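Ratio of L6 IC50 to STIB900 IC50. L6 cells: 4000/well in RPMI 1640 with 10% FBS, 70 h at 37 °C. Bloodstream forms: 2000/well in supplemented MEM with 15% horse serum, 70 h at 37 °C. Both read by Alamar blue fluorescence; IC50s from sigmoidal curves, two independent runs in duplicate.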

The next data set has as its system Plasmodium falciparum. Description: Antiprotozoal activity after 48 hrs against chloroquine-resistant Plasmodium falciparum K1 infected erythrocytes by [3H]hypoxanthine uptake. In kind it is functional, organism-based. The essentials:
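Erythrocytic stages in infected human red cells (hematocrit 1.25%, parasitemia 0.3%) in supplemented RPMI 1640 with Albumax II. Serial dilutions incubated at 37 °C in 93% N2/4% CO2/3% O2. [3H]-hypoxanthine (0.5 µCi/well) added at 48 h, then 24 h more. Incorporation counted by scintillation. IC50 from sigmoidal curves; two independent runs in duplicate.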

A short description of data set [3]: Selectivity index, ratio of IC50 for rat L6 cells to IC50 for chloroquine-resistant Plasmodium falciparum K1. It counts as toxicity, cell-based. The note with it: read-out: Ratio IC50. The essentials:
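Ratio of L6 IC50 to K1 IC50. L6 cells: Alamar blue assay after 70 h, 37 °C. K1: [3H]-hypoxanthine incorporation in infected red cells over 48 + 24 h at 37 °C under low O2. IC50s from sigmoidal curves, two independent runs in duplicate.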

A further data set has as its system Leishmania donovani. Description: Antiprotozoal activity against Leishmania donovani MHOM/SD/62/1S-CL2D axenic amastigotes after 72 hrs. In kind it is functional, organism-based. In short, it runs like this: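 L. donovani axenic amastigotes, adapted from promastigotes and grown in amastigote medium at 37 °C. 6 × 10⁴ parasites per well with 2-fold compound dilutions (DMSO ≤1%), incubated 72 h at 37 °C in humidified 5% CO₂. Growth read by tetrazolium (CellTiter) absorbance at 490 nm. IC50 from a four-parameter dose-response fit. Average of duplicate determinations.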

Data set [4] is described as follows: Selectivity index, ratio of IC50 for rat L6 cells to IC50 for Leishmania donovani MHOM/SD/62/1S-CL2D axenic amastigotes. It counts as toxicity, cell-based. The note with it: read-out: Ratio IC50. In short, it runs like this: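 Amastigotes: 6 × 10⁴ parasites/well with 2-fold dilutions, 72 h at 37 °C in 5% CO2. Growth read by tetrazolium CellTiter absorbance at 490 nm; IC50 from a four-parameter dose-response fit.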

For `N=C(N)c1ccc(OCCCOc2ccc(C(=N)N)cc2[N+](=O)[O-])c([N+](=O)[O-])c1`, the 50% inhibitory concentration (IC50) with L6 was found to be 22.8 µM; in data set [1], 0.188 µM; with Plasmodium falciparum, 0.035 µM; with Leishmania donovani, 30.9 µM. Further, the selectivity ratio in data set [2] is 121; in data set [3], 651; in data set [4], 0.7.

For `N=C(N)c1ccc(OCCCCCOc2ccc(N)cc2)cc1`, the 50% inhibitory concentration (IC50) with L6 is 120 µM; in data set [1], 1.31 µM; with Plasmodium falciparum it was 2.24 µM; with Leishmania donovani, above 100 µM. Besides, the selectivity ratio was determined as 91 in data set [2], 54 in data set [3] and 1 in data set [4].

On to `CC(C)NC(=N)c1cccc(OCCCCOc2cccc(C(=N)NC(C)C)c2)c1`, for which the IC50 with L6 was above 171 µM; in data set [1], 0.619 µM; with Plasmodium falciparum it was 0.013 µM; in the data set with Leishmania donovani it was 19.3 µM. For the same molecule, the selectivity ratio is above 276 in data set [2], above 13200 in data set [3] and above 9 in data set [4].

Turning to `N=C(N)c1ccc(OCCCCCOc2ccc(C(=N)N)c(O)c2)cc1O`, the half-maximal inhibitory concentration (IC50) in the data set with L6 is above 195 µM; in data set [1], 7.96 µM; in the data set on Plasmodium falciparum it was 1.29 µM; in the data set on Leishmania donovani, above 100 µM. Besides, the selectivity ratio in data set [2] is above 24; in data set [3], above 151.

On to `O=C(O)c1cc(C2=NCCN2)ccc1OCCCCCOc1ccc(C2=NCCN2)cc1C(=O)O`, for which the half-inhibitory concentration (IC50) was above 151 µM in the data set on L6, above 16.8 µM in data set [1], above 1.68 µM with Plasmodium falciparum and above 200 µM in the data set with Leishmania donovani.

With `Oc1cc(OCCCCCOc2ccc(C3=NCCN3)c(O)c2)ccc1C1=NCCN1`, the half-inhibitory concentration (IC50) in the data set on L6 was above 169 µM; in data set [1], 3.7 µM; in the data set on Plasmodium falciparum it was 0.098 µM; with Leishmania donovani, above 100 µM. In addition, the selectivity ratio in data set [2] was above 46; in data set [3], above 1720; in data set [4], 2.

For `N=C(N)c1ccc(OCCCCCOc2ccc(C(=N)N)cc2C(=O)O)c(C(=O)O)c1`, the IC50 in the data set with L6 is above 165 µM; in data set [1], above 18.3 µM; in the data set with Plasmodium falciparum, 71.8 µM. In addition, the selectivity ratio in data set [3] came out at 2.

As to `c1cc(OCCCCOc2cccc(C3=NCCN3)c2)cc(C2=NCCN2)c1`, the 50% inhibitory concentration (IC50) with L6 is above 185 µM; in data set [1], 1.94 µM; with Plasmodium falciparum it was 0.107 µM; in the data set with Leishmania donovani, 39.5 µM. The selectivity ratio in data set [2] is above 95; in data set [3], above 1730; in data set [4] it was above 5.

`N/N=C(\N)c1ccc(OCCCCCOc2ccc(/C(N)=N/N)cc2)cc1`: the half-maximal inhibitory concentration (IC50) was 139 µM in the data set with L6, 9.67 µM in data set [1], 1.41 µM in the data set with Plasmodium falciparum and 126 µM with Leishmania donovani. For the same molecule, the figures for the selectivity ratio in data set [2], in data set [3] and in data set [4] were 14, 99 and 1, respectively.

Take `Nc1cc(C2=NCCN2)ccc1OCCCOc1ccc(C2=NCCN2)cc1N`: the IC50 was above 167 µM with L6, 0.813 µM in data set [1] and 0.07 µM with Plasmodium falciparum. Further, the selectivity ratio in data set [2] was above 205; in data set [3], above 2390.

For the molecule `CC(C)NC(=N)c1cccc(OCCCCCCOc2cccc(C(=N)NC(C)C)c2)c1`, the half-maximal inhibitory concentration (IC50) worked out at 107 µM in the data set on L6, 0.258 µM in data set [1], 0.006 µM with Plasmodium falciparum and 11.6 µM in the data set with Leishmania donovani. Besides, the selectivity ratio stood at 415 in data set [2], 17800 in data set [3] and 9 in data set [4].

As to `N=C(N)c1ccc(OCCCCOc2ccc(C(=N)N)cc2[N+](=O)[O-])c([N+](=O)[O-])c1`, the IC50 amounted to 42.8 µM with L6, 0.181 µM in data set [1], 0.018 µM with Plasmodium falciparum and 15.1 µM in the data set with Leishmania donovani. Besides, the selectivity ratio in data set [2] was determined as 236; in data set [3], 2380; in data set [4], 3.

On to `CC(C)NC(=N)c1cccc(OCCCOc2cccc(C(=N)NC(C)C)c2)c1`, for which the half-maximal inhibitory concentration (IC50) was above 183 µM in the data set with L6, 0.543 µM in data set [1], 0.018 µM in the data set on Plasmodium falciparum and 16.2 µM in the data set with Leishmania donovani. Further, the selectivity ratio in data set [2] is above 337; in data set [3], above 10200; in data set [4], above 11.

`CC(C)NC(=N)c1ccc(OCCCCCOc2ccc(C(=N)NC(C)C)c(F)c2)cc1F`: the concentration for half-maximal inhibition (IC50) in the data set on L6 was 131 µM; in data set [1], 0.259 µM; in the data set on Plasmodium falciparum, 0.007 µM; in the data set with Leishmania donovani, 15 µM. For the same molecule, the figures for the selectivity ratio in data set [2], in data set [3] and in data set [4] were 506, 18700 and 9, respectively.

Consider `C[C@@H]1CC[C@H]2[C@@H](C)C(=O)O[C@@H]3O[C@@]4(C)CC[C@@H]1[C@]32OO4` [ARTEMISININ], for which the selectivity ratio in data set [3] was 75000.

For the molecule `N=C(N)c1ccc(OCCCCCOc2ccc(C(=N)N)cc2[N+](=O)[O-])c([N+](=O)[O-])c1`, the 50% inhibitory concentration (IC50) was 37.3 µM in the data set with L6, 0.098 µM in data set [1], 0.024 µM in the data set with Plasmodium falciparum and 11.4 µM in the data set with Leishmania donovani. The selectivity ratio in data set [2] was found to be 381; in data set [3], 1550; in data set [4] it was 3.

For `CCOC(=O)c1cc(C2=NCCN2)ccc1OCCCCCOc1ccc(C2=NCCN2)cc1C(=O)OCC`, the IC50 is above 138 µM with L6, above 15.3 µM in data set [1], 0.027 µM in the data set on Plasmodium falciparum and 13.6 µM with Leishmania donovani. In addition, the selectivity ratio was above 5110 in data set [3] and above 10 in data set [4].

As to `N=C(N)c1ccc(OCCCOc2ccc(C(=O)O)cc2)cc1`, the IC50 with L6 is 167 µM; in data set [1], above 257 µM; in the data set on Plasmodium falciparum, above 2.8 µM; with Leishmania donovani, above 100 µM. The selectivity ratio was below 0.6 in data set [2], below 60 in data set [3] and below 2 in data set [4].

On to `CNC(=N)c1ccc(OCCCOc2ccc(C(=N)NC)cc2OC)c(OC)c1`, for which the IC50 came to 177 µM with L6, 0.057 µM in data set [1], 0.641 µM with Plasmodium falciparum and 25.3 µM with Leishmania donovani. For the same molecule, the selectivity ratio in data set [2] is 3100; in data set [3] it was 276; in data set [4] it was 7.

On to `c1cc(OCCCOc2cccc(C3=NCCN3)c2)cc(C2=NCCN2)c1`, for which the IC50 in the data set with L6 was 43.5 µM; in data set [1] it was 4.3 µM; in the data set with Plasmodium falciparum, 5.39 µM; with Leishmania donovani, 30.8 µM. For the same molecule, the selectivity ratio was 10 in data set [2], 8 in data set [3] and 1 in data set [4].

Turning to `CC(=N)Nc1ccc(OCCCCCOc2ccc(NC(C)=N)cc2)cc1`, the 50% inhibitory concentration (IC50) in the data set with L6 was above 202 µM; in data set [1], 3.04 µM; in the data set on Plasmodium falciparum, 0.048 µM; in the data set with Leishmania donovani, above 100 µM. Besides, the selectivity ratio is above 66 in data set [2] and above 4210 in data set [3].

`CCOC(=O)c1cc(C(=N)N)ccc1OCCCCCOc1ccc(C(=N)N)cc1C(=O)OCC`: the IC50 in the data set on L6 is above 152 µM; in data set [1], 12.1 µM; with Plasmodium falciparum, 0.021 µM; with Leishmania donovani, above 50 µM. Also, the results for the selectivity ratio in data set [2] and in data set [3] were above 13 and above 7240, respectively.

Take `CC(C)NC(=N)c1ccc(OCCCCCOc2ccc(C(=N)NC(C)C)cc2C(=O)O)c(C(=O)O)c1`: the IC50 with L6 is above 144 µM; in data set [1], above 16 µM; in the data set on Plasmodium falciparum, above 1.6 µM; in the data set on Leishmania donovani it was above 200 µM.

Turning to `CN1CCN=C1c1ccc(OCCCCCOc2ccc(C3=NCCN3C)cc2)cc1`, the 50% inhibitory concentration (IC50) in the data set with L6 is above 176 µM; in data set [1], above 19.6 µM; in the data set with Plasmodium falciparum, 1.65 µM; in the data set with Leishmania donovani, above 100 µM. For the same molecule, the selectivity ratio is above 107 in data set [3] and 2 in data set [4].

Regarding `c1cc(-c2nnn[nH]2)ccc1OCCCCCOc1ccc(-c2nnn[nH]2)cc1`, the IC50 with L6 is above 229 µM; in data set [1], above 229 µM; in the data set on Plasmodium falciparum, 8.31 µM; with Leishmania donovani, above 100 µM. Moreover, the selectivity ratio in data set [3] was above 28; in data set [4] it was 2.
